# Screens deposited in PubChem by several laboratories.
# PGE2 EP2 inh: blocks the human prostaglandin E2 receptor EP2 | C6 glioma cells expressing human EP2, cAMP TR-FRET; cells stimulated with saturating PGE2 | inhibition, % at 25 µM | 260,000 compounds, 0.52% hits | AID 1422;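 active means percent inhibition above 40 after rounding to a whole number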;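 further: rat C6 glioma host cells with rolipram phosphodiesterase inhibitor present; the protocol text gives 20 µM as final concentration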
# Target sequence (P43116 whole entry, looked up): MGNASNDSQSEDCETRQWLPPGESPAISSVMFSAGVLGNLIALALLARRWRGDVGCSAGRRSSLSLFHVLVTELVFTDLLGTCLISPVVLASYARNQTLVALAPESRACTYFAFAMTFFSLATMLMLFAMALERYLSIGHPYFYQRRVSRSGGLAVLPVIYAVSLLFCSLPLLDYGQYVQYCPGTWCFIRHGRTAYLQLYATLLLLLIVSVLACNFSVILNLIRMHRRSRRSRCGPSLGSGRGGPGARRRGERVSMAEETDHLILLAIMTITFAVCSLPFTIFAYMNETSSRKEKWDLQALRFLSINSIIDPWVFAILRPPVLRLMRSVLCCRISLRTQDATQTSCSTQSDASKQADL
# EP2 mod: modulators of human EP2 prostaglandin E2 receptor; P43116; induction, % at 25 µM; 260,000 compounds, 0.83% hits; EP2-expressing cells, cAMP HTRF FRET, PGE2 co-stimulation;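 active means compounds whose cAMP rise, as percent of the full-agonist control response, exceeds 60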;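 further: rat C6 glioma line stably carrying human EP2 under a CMV promoter; the protocol text gives 20 µM as final concentration; 100% = response of wells given 1 µM PGE2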
# Efa HMGR inh: blocks class II HMG-CoA reductase of Enterococcus faecalis. purified E. faecalis HMGR, NADPH absorbance 340 nm kinetic. 190,000 compounds, 0.41% hits. inhibition, % at 10 µM. AID 1066;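 active means inhibition above a set limit, the median over all tested compounds plus 3 SD, cut at about 9.5% in these data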;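 further: enzyme runs in reverse so mevalonate oxidation gives rising NADPH absorbance; 0% = complete reaction with DMSO and 100% = background rate lacking mevalonate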
# TbHK1 inh: blocks Trypanosoma brucei hexokinase 1 activity | recombinant TbHK1, G6PDH-coupled NADH A340 | inhibition, % at 10 µM | 220,000 compounds, 0.11% hits | AID 1430;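 active means inhibition of 50% or more in the single-dose primary screen; inactive means inhibition below 50%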
# MT stabilizer: stabilizes microtubules in HeLa cells | HeLa tubulin immunostaining HCS, 24 h; share of cells brighter than vehicle mean+2SD | % tubulin-high responders, % at 10 µM | 200,000 compounds, 0.83% hits | AID 2205;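 active means plate Z-score above 3 for both tubulin-high and condensed-nucleus cell shares, with cell loss under 80%, at 10 µM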;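 further: anti alpha tubulin signal scored within the nucleus-defined area of each cell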
# bCat nuc transl: modulators of beta-catenin nuclear translocation; 190,000 compounds, 0.3% hits; nuclear translocation activity, % at 5 µM; HeLa beta-catenin nuclear translocation, immunofluorescence imaging;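 active means nuclear translocation activity above 50% at 5 µM, with a well cell count of 50 or more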;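 further: per-cell ratio of nuclear to cytoplasmic median beta-catenin stain intensity; plate controls were DMSO negative control for no effect and GSK-3 inhibitor IX positive control for full effect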
#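 Test system: human HeLa cells, endogenous beta-catenin. Times: 24 h compound exposure, 37°C. Measured by: beta-catenin immunofluorescence imaging with DAPI.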
# EP2 confirm: EP2 receptor cAMP induction, counter-screens negative; shares compounds with EP2 mod; C6 glioma EP2 cells, cAMP HTRF induction; plus low (about EC15) PGE2 agonist; calls only at 20 µM (by protocol); 1,300 compounds, 47% hits;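 active means cAMP induction above 50% in the main assay while under 30% in all four parallel counter assays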;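 further: rat C6 glioma cells stably expressing human EP2 receptor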
# Numbers without * were called inactive; i = inactive; · = not tested or not shown; + = active, no number; ! = not active in a repeat. An excerpt weighted towards active compounds, which were near 2.4% of everything screened.
SMILES,PGE2 EP2 inh,EP2 mod,Efa HMGR inh,TbHK1 inh,MT stabilizer,bCat nuc transl,EP2 confirm
CCC(C)(C)n1nnnc1C(c1cccnc1)N1CCC(Cc2ccccc2)CC1 (stereo not given),6,-31,4,-2,2,0,·
Cc1nc2c(-c3ccccc3)c(C)nn2c(C)c1CCC(=O)N1CCOCC1,15,78*,2,1,5,0,i
COc1ccccc1-n1cnc2cc(NCc3ccccc3O)ccc21,4,-31,·,7,·,6,·
Brc1ccc(-c2ccc(/C=N/Nc3nc(N4CCOCC4)nc(N4CCOCC4)n3)o2)cc1,5,67*,3,-6,3,-3,+
Cc1cc(=O)[nH]c(SCC(=O)Nc2ccc(Cl)c(C)c2)n1,14,-16,·,·,·,·,·
Cc1ccc2cc(CN(Cc3cccs3)C(c3nnnn3CC3CCCO3)C(C)C)c(=O)[nH]c2c1 (stereo not given),11,40,·,·,·,·,·
Cc1ccc(-c2csc(N(CC3CCCO3)C(=O)c3ccco3)n2)cc1 (stereo not given),14,72*,5,-1,7,10,+
COC(=O)/C(=C/c1cn(C(C)=O)c2ccccc12)[N+](=O)[O-],14,-85,·,1,·,1,·
CC[C@@H](Cn1nc(-c2cccs2)oc1=O)NC(=O)Cn1ncc2ccccc2c1=O,8,14,·,·,·,·,·
Cc1cc(C(=O)CSc2nc3ccccc3c(=O)n2C)c(C)n1Cc1ccc2c(c1)OCO2,8,74*,1,-9,12,2,i
CCc1ccc2[nH]c(=O)c(C(c3nnnn3CC3CCCO3)N3CCCc4ccccc43)cc2c1 (stereo not given),3,77*!,-3,-9,9,-3,+
CCCCNC(=O)C1CCN(Cc2ccc(OCc3ccccc3)cc2)CC1,11,-5,2,5,5,4,·
C#CCN1C(C)=C(C(=O)OC)C(c2cccc([N+](=O)[O-])c2)C(C(=O)OCC)=C1C (stereo not given),9,52,·,·,·,·,i
CCOC(=O)c1cnc2c(c(C)nn2C)c1Oc1ccc(Cl)cc1,3,67*,-1,-2,1,2,+
COc1ccc(OC)c(/C=C/C(=O)N2CCCc3ccccc32)c1,5,79*,0,-11,2,·,+
CCOC(=O)c1c(NC(=O)CN(CC)CC)sc2c1CCN(C(=O)OCC)C2,9,72*,-2,-7,4,·,+
COc1cc(/C=C2\SC(=S)N(Nc3ncc(C(F)(F)F)cc3Cl)C2=O)ccc1O,7,66*,-1,-11,7,·,i
Nn1cnc2c(c1=O)C1(CCCCC1)Cc1ccccc1-2,2,73*,0,-5,2,-4,i
CCOC(=O)c1c(-c2ccc(C)c(C)c2)csc1NC(=O)C1CCCO1 (stereo not given),9,50,·,·,·,·,·
O=C(CCc1ccccc1)Nc1ccc(Cl)cn1,14,28,-3,4,36*,140*,·
CCCC(c1nnnn1C(C)(C)C)N(CCc1ccccc1)Cc1cc2cc(C)ccc2[nH]c1=O (stereo not given),11,51,·,·,·,·,·
CCn1nnc(-c2ccccc2NC(=O)c2cc(OC)cc(OC)c2)n1,3,74*,-4,-9,2,-2,+
CN(Cc1ccccc1)c1nc2c(c(=O)[nH]c(=O)n2C)n1Cc1ccccc1Cl,3,77*,-2,2,3,·,+
O=C1CC(O)(c2ccccc2)C(c2ccccc2)=C1c1ccccc1 (stereo not given),10,76*,-4,4,3,2,+
Cc1cccc(Oc2nc(-c3ccccc3)cc(C)c2S(C)(=O)=O)c1C,16,72*,0,5,2,4,+
SMILES,PGE2 EP2 inh,EP2 mod,Efa HMGR inh,TbHK1 inh,MT stabilizer,bCat nuc transl,EP2 confirm
O=C(CN1CCC(O)(c2ccccn2)CC1)NCc1ccccc1,1,-16,·,·,·,·,·
CCOC(=O)c1c(-c2cccs2)csc1NC(=O)CN1CCOCC1,11,69*,-1,-5,3,-2,i
Cc1nn(Cc2ccc(F)cc2)c(C)c1NC(=O)c1cc2nc(-c3ccco3)cc(C(F)(F)F)n2n1,5,-90,·,·,·,·,·
COc1ccc(OC)c(-c2[nH]nc3c2C(c2cc(OC)ccc2OC)C(C#N)=C(N)O3)c1 (stereo not given),4,-5,·,·,·,·,·
O=C(c1ccc(Cl)cc1)c1cc([N+](=O)[O-])ccc1N1CCOCC1,3,21,-4,-9,10,48,·
Cc1ccc(-n2c(Cc3cccc4ccccc34)n[nH]c2=S)c(C)c1,7,61*,-5,-3,2,-4,+
Cc1ccc2c(c1)c1c3n2CCN(C(=O)CN2CCCC2)C3CCC1 (stereo not given),9,-116,·,·,·,·,·
CCOC1(OCC)C(c2ccc(N)cc2)C(C#N)(C#N)C1(OCC)OCC (stereo not given),7,76*,1,2,2,-1,+
Cc1cccc(-c2ocnc2C(=O)NC(C)c2ccccn2)c1 (stereo not given),3,-37,·,·,·,·,·
COc1ccccc1CN(Cc1cnn(C)c1C)CC1CCCO1 (stereo not given),3,10,·,·,·,·,·
CC(=O)N1c2ccc3ccccc3c2C(C)CC12CCCCC2 (stereo not given),4,55,-3,2,3,·,·
CCOC(=O)c1c(NC(=O)CN2CCCCC2)sc2c1CCN(C(=O)OCC)C2,·,70*,1,-8,3,2,+
COc1ccc(C(=O)CSc2nnc(COc3cccc(OC)c3)n2C)cc1,13,-82,·,·,·,·,·
COc1ccc(Nc2oc(COc3ccc(Cl)cc3)nc2C#N)cc1,9,-60,-5,4,3,·,·
Brc1ccccc1Cn1c(-c2cscn2)nc2ccccc21,4,80*,-1,2,2,·,+
CCCCc1ccc(-n2c(Cc3cccs3)n[nH]c2=S)cc1,9,71*,-7,-7,6,-2,+
Cc1ccc(NC(=O)c2cccs2)cc1,8,-1,-1,4,4,·,·
O=C(Nc1ccc(Cl)cc1)Nc1ccc(N2CCOCC2)cc1,9,-3,-1,-1,4,0,·
COC(=O)c1ccc(-c2ccc(/C=C3\C(=O)NC(=O)N(c4ccc5c(c4)OCO5)C3=O)o2)cc1,13,-81,·,·,·,·,·
O=C(CSCc1c(Cl)cccc1Cl)NCc1ccncc1,10,5,·,·,·,·,·
Cc1ccc2nc(SCC(=O)NCc3ccco3)c(C)cc2c1,7,69*,-5,-3,3,-1,+
